# Bioassay records: PubChem BioAssay, several laboratories
# Beta2AR agonist: beta2AR agonists driving receptor internalization, primary screen, cell-based, FAP fluorogen, flow cytometry. Am2.2-beta2AR cells. response, % (no concentration beside the values). hit rate 0.43% among 340,000;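 active = response above a set limit, near 3 SD of response in nonfluorescent compounds, cut at about 42% in these data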
# Target sequence (P07550 whole entry, looked up): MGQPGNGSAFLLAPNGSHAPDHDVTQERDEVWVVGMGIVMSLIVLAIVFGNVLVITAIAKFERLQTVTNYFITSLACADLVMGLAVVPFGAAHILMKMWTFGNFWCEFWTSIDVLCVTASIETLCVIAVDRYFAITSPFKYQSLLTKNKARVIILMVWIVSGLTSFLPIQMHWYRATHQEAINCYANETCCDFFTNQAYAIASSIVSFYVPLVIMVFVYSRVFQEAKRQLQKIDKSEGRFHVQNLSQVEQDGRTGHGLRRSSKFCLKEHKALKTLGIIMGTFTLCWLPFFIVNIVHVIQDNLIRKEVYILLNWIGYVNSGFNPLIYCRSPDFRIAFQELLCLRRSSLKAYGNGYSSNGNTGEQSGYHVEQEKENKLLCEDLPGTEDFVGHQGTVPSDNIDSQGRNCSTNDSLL
# XBP1 UPR activ: activators of adaptive XBP1 UPR arm, primary screen, cell-based, CHO-XBP1 luciferase reporter, luminescence, uHTS; IRE1-XBP1 UPR activation; percent of tunicamycin response, DMSO as zero; activation, % at 20 µM; hit rate 0.33% among 330,000; AID 463104, 2010;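 active = versus positive control, 20 µM dose yields 30% or more activation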;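 also: 100% = tunicamycin at 10 µg/mL and 0% = DMSO only wells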
#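 Assay system: IRE1-XBP1 luciferase reporter CHO line. Input: 1000 cells/well. Buffer or medium: F12 with 10% serum. Doses: 20 µM, 1% DMSO. Times: overnight seeding at 37 °C, 6 h compound treatment at 37 °C. Technique: Steady-Glo luciferase glow luminescence, 10 min after reagent addition.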
# T cell modulator: modulators of CD8 T cell-vesicle binding, primary screen, mouse 2C CD8+ T cells, flow cytometry; 2C CD8+ T cell-vesicle binding; hits give low values; response (vesicle binding), % at 7 µM; hit rate 0.068% among 330,000;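 active = response, share of CD8 T cells binding vesicles, and their 90th percentile fluorescence all below set limits, cut at about 80% in these data, passing the limit was not always enough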;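 also: values below 100% mean blocked vesicle binding to the CD8+ T cells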
#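 Test system: purified 2C TCR transgenic mouse naive CD8+ T cells. Probe or stimulus: QL9-peptide-loaded Drosophila micro-vesicles bearing Ld, ICAM-1 and B7-1. Incubation: binding step 1.5 h, 37 °C, antibody labelling 20 min, ice. Measured by: flow cytometry of vesicle-bound cells.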
# UPR CHOP act: activators of apoptotic CHOP UPR arm, primary screen, cell-based, CHO-CHOP luciferase reporter, luminescence, uHTS; UPR activation; percent of tunicamycin response over DMSO baseline; activation, % at 10 µM; hit rate 0.34% among 330,000;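 active = at 10 µM dose, activation of 40% or more, normalized to positive control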;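 also: 100% = tunicamycin at 10 µg/mL and 0% = DMSO alone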
#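 Dosing – one dose, 10 µM in 0.5% DMSO · System – CHO-CHOP cells, stable luciferase reporter of PERK-eIF2a-CHOP signalling · Input – 500 cells/well · Control set – tunicamycin 10 µg/mL final as positive, DMSO-only wells as negative · Timing – 6 h compound treatment, 37 °C · Measure – % activation vs tunicamycin · Technique – luminescence read with Steady-Glo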
# An asterisk follows results filed as active; i = inactive; nt = not tested or not shown. An excerpt weighted towards active compounds, which were near 1% of everything screened.
SMILES,Beta2AR agonist,XBP1 UPR activ,T cell modulator,UPR CHOP act
O=C(Nc1ccc(N2CCN(Cc3ccccc3F)CC2)cc1)c1ccc([N+](=O)[O-])o1,-3,2,369,90*
O=C(C=Cc1ccccn1)c1ccccc1O,49*,nt,nt,nt
Cn1cnc([N+](=O)[O-])c1S(=O)(=O)c1cccc(Cl)c1,14,-8,216,-11
Cc1ccc(-c2nc(N/N=C/c3cccnc3)c3ccccc3n2)cc1,10,5,388,2
CCCc1cc(C(=O)Nc2nnc(C)s2)cs1,-15,-1,299,6
CCN1CCc2c(OCC(=O)Nc3cccc(C)c3C)cccc2C1=O,nt,-2,67*,1
O=C1C(=C(I)I)c2ccccc2-c2ccccc21,76*,nt,nt,nt
Nc1nonc1-n1nnc(C(=O)N/N=C/c2ccc(OCc3ccccc3)cc2)c1COc1ccc(F)cc1,8,17,274,1
CCOC(=O)/C=c1\s/c(=C\c2sccc2C)c(=O)n1CC(=O)NCc1ccc(C)cc1,nt,64*,225,54*
CC[C@]12C(=O)N(C)C[C@H]([C@@H]3C(=O)N(C)C(=O)[C@@H]31)N2C(=O)c1ccc(Br)cc1,-2,nt,nt,nt
C[C@H](CO)N1C[C@H](C)[C@@H](CN(C)Cc2ccc(Cl)c(Cl)c2)Oc2c(NC(=O)C3CCOCC3)cccc2C1=O,9,2,312,3
Cc1nnc(SCC(=O)N/N=C/c2cn(-c3ccccc3)nc2-c2ccccc2)n1-c1ccccc1,64*,-2,195,6
COc1ccc(Nc2nc(-c3sc(C)nc3C)cs2)cc1,-11,6,188,4
Cc1ccc(-c2nc3ncccc3o2)cc1NC(=O)C(C)C,-13,-2,216,1
NS(=O)(=O)c1ccc(CCNC(=O)C(=O)c2c[nH]c3ccccc23)cc1,56*,0,814,-1
CCC(C)(C(=O)NC1CCCC1)N(Cc1cccs1)C(=O)Cc1cccs1 (stereo unspecified),-1,0,35*,0
CCN(CC)CC(C)(C)C(=O)/C=C/c1ccc(/C=C/C(=O)C(C)(C)CN(CC)CC)cc1,46*,nt,nt,nt
O=C(NCCc1ccccc1)c1ccc(NS(=O)(=O)c2ccc3[nH]c(=O)[nH]c3c2)cc1,-10,3,152,1
Nc1ccc(O)c2c(=O)cc(-c3ccccc3Cl)oc12,-10,6,324,2
Cc1nc2ccccc2c2oc(C(=O)N3CCN(C(=O)c4ccco4)CC3)cc12,-16,-1,134,-1
COc1ccc(C2COC(=O)C2=N)c(NC(=O)c2ccc(Cl)cc2)c1 (stereo unspecified),-11,-4,0.0*,-1
COc1cc(NC(=O)COc2cc3oc(=O)cc(C)c3cc2Cl)cc(OC)c1OC,46*,-5,338,1
Clc1ccc2c(N/N=C/c3ccccc3Br)ccnc2c1,42*,13,0,13
CCN(C(=O)Cn1c(=O)oc2ccccc21)c1c(N)n(Cc2ccccc2)c(=O)[nH]c1=O,-2,1,274,0
O=C(COC(=O)CCc1nc2ccccc2c(=O)[nH]1)Nc1ccccc1Cl,-10,-3,260,2
SMILES,Beta2AR agonist,XBP1 UPR activ,T cell modulator,UPR CHOP act
CCCCCN=C(N)N/N=C/c1c[nH]c2ccc(OC)cc12,47*,-3,103,18
CCCCCCCN(c1ccccc1)[C@@H]1C[C@H]2CCCC(=O)N3CC[C@@H](C1)[C@@H]23,91*,nt,nt,nt
O=C(c1c[nH]c(C(=O)C(Cl)(Cl)Cl)c1)c1c(F)cccc1F,46*,-9,347,0
COc1ccc(Cl)cc1C1=CC(=O)C[C@H](c2ccc(F)cc2)C1,-16,2,299,2
O=C1c2sc3nc4ccccc4n3c2C(=O)N1c1ccccc1Cl,46*,-1,906,4
CCNC(=O)c1cc2c(=O)n3cccc(C)c3nc2n(CCc2ccccc2)c1=N,89*,-2,165,1
Cc1cc(C)c(S(=O)(=O)/N=C2/C=C(Sc3ncn[nH]3)C(=O)c3ccccc32)cc1C,49*,nt,531,nt
COc1ccc(/C=N/N=C/c2ccc(OC)c(OC)c2)cc1OC,3,2,502,0
COc1cc(/C=C2/C(=O)ON=C2c2ccccc2)ccc1O,42*,8,266,21
CCc1cc2c(COC(=O)c3cccc(S(C)(=O)=O)c3)cc(=O)oc2cc1O,61*,2,0,-1
Cc1cc(Cl)ccc1OCC(=O)Nc1cccc(S(=O)(=O)N2CCCC2)c1,3,-2,161,2
CCN(c1ccccc1)S(=O)(=O)c1ccc(NC(=O)c2nc(S(C)(=O)=O)ncc2Cl)cc1,104*,-11,64,-11
O=C(Cn1cnc2c(nc3n2CCCCC3)c1=O)Nc1cccc(C(F)(F)F)c1,3,-2,467,-2
O=C(NCCNc1cc(Cl)ccc1[N+](=O)[O-])c1ccco1,-27,1,272,3
O=Cc1cn(-c2ccccc2)nc1-c1ccccc1,-4,1,158,6
Cc1ccc(NC(=O)C(C)OC(=O)CSc2ccccc2)cc1 (stereo unspecified),-2,1,728,0
CSc1ccc(CNc2ccc(C)cc2)cc1,11,1,139,3
CCCCCOC(=O)Nc1ccc(S(=O)(=O)Nc2cccc([N+](=O)[O-])c2)cc1,2,0,244,2
O=C(/C=C/C=C/c1ccccc1)CC1(O)C(=O)N(CCc2ccccc2)c2ccccc21 (stereo unspecified),93*,-1,417,-1
O=c1oc(-c2ccccc2)cc(Cl)c1Cl,51*,2,187,58*
O=C(NCc1cccs1)c1ccncc1,-7,-2,547,-2
O=P(Cc1cc[n+]([O-])cc1)(c1ccccc1)c1ccccc1,-3,-2,459,-2
